Experimental data as given in ChEMBL document CHEMBL1129987, “Structure-based design of nonpeptidic HIV protease inhibitors: the sulfonamide-substituted cyclooctylpyramones” (J Med Chem, 1997).

How the values were obtained:
[1] = biological target: Human immunodeficiency virus type 1 protease (Human immunodeficiency virus 1) (UniProt Q72874); experiment: Percentage inhibition against HIV-1 protease at 1.1 uM concentration of drug
[2] = biological target: Human immunodeficiency virus type 1 protease (Human immunodeficiency virus 1) (UniProt Q72874); experiment: Percentage inhibition against HIV-1 protease at 3 uM concentration of drug
[3] = Median cell culture toxic dose was evaluated against H9 cell line; assay type: ADME, cell-based; details: human, H9 cells; read-out: CCTD50
[4] = system: Human immunodeficiency virus 1; experiment: Antiviral activity in HIV-1 infected H9 cells; assay type: functional; details: Human immunodeficiency virus 1, H9; read-out: ED50 (the source's name)
Method in brief: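 H9 cells infected with HIV-1 IIIB at MOI about 0.005, spun down (200g, 10 min), resuspended at 8 × 10^5 cells/mL in RPMI Complete and mixed with compound; final DMSO 0.1%, triplicate per concentration. After 5 days at 37 °C in 5% CO2, supernatant p24 antigen was measured by ELISA. ED50 is the drug amount that reduces p24 by 50% versus DMSO drug-free controls.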

[5] = biological target: Human immunodeficiency virus type 1 protease (Human immunodeficiency virus 1, UniProt Q72874); experiment: Binding affinity against HIV-1 protease

Compound	inhibition [1]	inhibition [2]	CC50 [3]	EC50 [4]	Ki [5]
O=c1c2c(oc(O)c1C(c1cccc(N(CC3CC3)S(=O)(=O)c3ccccc3)c1)C1CC1)CCCCCC2 (stereo not given)	< 10%	–	–	–	–
O=c1c2c(oc(O)c1C(c1cccc(N(CCc3ccccc3)S(=O)(=O)c3ccccc3)c1)C1CC1)CCCCCC2 (stereo not given)	< 10%	< 10%	–	–	–
CC(C)CC(c1cccc(NS(=O)(=O)c2cccc3cccnc23)c1)c1c(O)c2c(oc1=O)CCCCCC2 (stereo not given)	–	–	> 30 µM	> 10 µM	3.3 nM
O=c1c2c(oc(O)c1C(c1cccc(NS(=O)(=O)c3ccc4ccccc4c3)c1)C1CC1)CCCCCC2 (stereo not given)	–	–	> 30 µM	3.4 µM	4.1 nM
N#Cc1ccc(S(=O)(=O)Nc2cccc(C(c3c(O)oc4c(c3=O)CCCCCC4)C3CC3)c2)nc1 (stereo not given)	–	–	> 30 µM	0.9 µM	1 nM
CC(C)CC(c1cccc(NS(=O)(=O)c2ccc(F)cc2)c1)c1c(O)c2c(oc1=O)CCCCCC2 (stereo not given)	–	–	> 30 µM	> 10 µM	2.8 nM
O=c1c2c(oc(O)c1C(c1cccc(NS(=O)(=O)c3cccs3)c1)C1CC1)CCCCCC2 (stereo not given)	–	–	> 30 µM	> 10 µM	6.3 nM
Nc1cccc(S(=O)(=O)Nc2cccc(C(c3c(O)c4c(oc3=O)CCCCCC4)C3CC3)c2)c1 (stereo not given)	–	–	> 30 µM	6.3 µM	2.3 nM
CC(C)C(c1cccc(NS(=O)(=O)c2cn(C)cn2)c1)c1c(O)c2c(oc1=O)CCCCCC2 (stereo not given)	–	–	> 30 µM	2.5 µM	0.5 nM
CC(C)N(c1cccc(C(c2c(O)c3c(oc2=O)CCCCCC3)C2CC2)c1)S(=O)(=O)c1ccccc1 (stereo not given)	< 10%	–	–	–	–
